The record followed here is ChEMBL document CHEMBL2057069, “Benzoxazole and benzothiazole amides as novel pharmacokinetic enhancers of HIV protease inhibitors” (Bioorg Med Chem Lett, 2012).

Data set [1] has as its system Human immunodeficiency virus 1. In words: Antiviral activity against wild type HIV1 3B infected in human MT4 LTR-EGFP cells by EGFP reporter gene assay. Format: functional, organism-based. To be noted: Human immunodeficiency virus 1, 3B.
The target in a further data set is Cytochrome P450 3A4 (Homo sapiens, UniProt P08684). In words: Inhibition of CYP3A4 in human liver microsomes using midazolam as substrate after 10 mins by LC/MS/MS analysis. A general note: Liver microsomes are a subcellular fraction often used to study metabolism.
For data set [2], the system named is Canis familiaris. Briefly: Enhancement of darunavir AUC (0 to infinity) in dog at 7.5 mg/kg, po administered 5 mins prior to darunavir co-administration. The class given is ADME, organism-based, Canis lupus familiaris. The arrangement: dose 7.5 mg/kg, route oral. To be noted: in vivo.
Data set [3] in a line: AUC (0 to infinity) in rat at 10 mg/kg, po administered as single dose. The class given is ADME, organism-based. The arrangement: time infinity, dose 10 mg/kg, route oral. Particulars: plasma.
Data set [4] has as its system Canis familiaris. In words: Enhancement of darunavir Cmax in dog at 7.5 mg/kg, po administered 5 mins prior to darunavir co-administration. The class given is ADME, organism-based, Canis lupus familiaris. Further details: dose 7.5 mg/kg, route oral. To be noted: in vivo.
The nature of data set [5]: Cmax in rat at 10 mg/kg, po administered as single dose. The class given is ADME, organism-based. The arrangement: dose 10 mg/kg, route oral. To be noted: in vivo. In outline:
(§1)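 Single oral dose of 10 mg/kg given to rats and dogs, n = 3 per species. Plasma Cmax, Tmax, AUC0–∞ and absolute oral bioavailability were derived from the plasma profiles.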

The nature of data set [6]: AUC (0 to infinity) in dog at 7.5 mg/kg, po. Format: ADME, organism-based, Canis lupus familiaris. Further details: time infinity, dose 7.5 mg/kg, route oral. Particulars: plasma. In outline:
(§2)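 Drug–drug interaction study in dogs, n = 3. The booster was given orally at 7.5 mg/kg as a PEG400 solution, 5 min before oral darunavir at 30 mg/kg. Darunavir plasma Cmax and AUC0–∞ were measured, with fold increase calculated against darunavir dosed alone.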

The nature of data set [7]: Tmax in rat at 10 mg/kg, po administered as single dose. Format: ADME, organism-based. The arrangement: dose 10 mg/kg, route oral. To be noted: in vivo. In outline: as §1
The nature of data set [8]: Apparent permeability across human Caco2 cells at 10 uM at pH 7.4 after 60 mins. Format: ADME, cell-based. Particulars: Caco-2, pH 7.4. In outline:
(§3)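 Caco-2 monolayers were exposed to compound at 10 µM and sampled after 60 min of incubation, at pH 5.5 or pH 7.4. Apparent permeability was measured in the absorptive and secretory directions, with efflux expressed as the secretory/absorptive ratio.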
(Passage across Caco-2 layers is used to estimate intestinal permeability.)

Data set [9] is described as follows: Cmax in dog at 7.5 mg/kg, po. Format: ADME, organism-based, Canis lupus familiaris. The arrangement: dose 7.5 mg/kg, route oral. To be noted: in vivo. In outline:
as §2

Data set [10] in a line: Absolute oral bioavailability in rat at 10 mg/kg administered as single dose. To be noted: in vivo. Format: ADME, organism-based. In outline: as §1
The nature of data set [11]: AUC (0 to infinity) in dog at 10 mg/kg, po administered as single dose. The class given is ADME, organism-based, Canis lupus familiaris. The arrangement: time infinity, dose 10 mg/kg, route oral. To be noted: plasma. In outline: as §1
The nature of data set [12]: Apparent permeability across human Caco2 cells at 10 uM at pH 5.5 after 60 mins. Format: ADME, cell-based. Particulars: Caco-2, pH 5.5. In outline: as §3
Data set [13] is described as follows: Absolute oral bioavailability in dog at 10 mg/kg administered as single dose. The class given is ADME, organism-based, Canis lupus familiaris. To be noted: in vivo. In outline: as §1
Data set [14] can be described thus: Cmax in dog at 10 mg/kg, po administered as single dose. Format: ADME, organism-based, Canis lupus familiaris. Further details: dose 10 mg/kg, route oral. To be noted: in vivo. In outline:
as §1

Data set [15] in a line: Tmax in dog at 10 mg/kg, po administered as single dose. Format: ADME, organism-based, Canis lupus familiaris. The arrangement: dose 10 mg/kg, route oral. Particulars: in vivo. In outline:
as §1

The nature of data set [16]: Efflux ratio of apparent permeability of the compound from basal to apical to apical to basal side of human Caco2 cells at 10 uM at pH 7.4 after 60 mins. Format: ADME, cell-based. Particulars: Caco-2, pH 7.4. In outline:
(§4)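 Caco-2 monolayers; test compound at 10 µM; apparent permeability measured in secretory and absorptive directions at pH 5.5 and at pH 7.4, read after 60 min incubation; transport polarity taken as P_secretory/P_absorptive.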

A short description of data set [17]: Efflux ratio of apparent permeability of the compound from basal to apical to apical to basal side of human Caco2 cells at 10 uM at pH 5.5 after 60 mins. The class given is ADME, cell-based. To be noted: Caco-2, pH 5.5. In outline: as §4
A further data set is filed under the species Homo sapiens. In words: Inhibition of P-glycoprotein using taxol as substrate.
Data set [18] in a line: Drug metabolism in dog hepatocytes at 2 uM after 2 hrs. Format: ADME, cell-based, Canis lupus familiaris, Hepatocyte. To be noted: read-out: Drug metabolism.

The source made the active and inactive calls. The calls are words filed in the database; no cut-off is given here.

Cytochrome P450 3A4, sequence (P08684 whole entry): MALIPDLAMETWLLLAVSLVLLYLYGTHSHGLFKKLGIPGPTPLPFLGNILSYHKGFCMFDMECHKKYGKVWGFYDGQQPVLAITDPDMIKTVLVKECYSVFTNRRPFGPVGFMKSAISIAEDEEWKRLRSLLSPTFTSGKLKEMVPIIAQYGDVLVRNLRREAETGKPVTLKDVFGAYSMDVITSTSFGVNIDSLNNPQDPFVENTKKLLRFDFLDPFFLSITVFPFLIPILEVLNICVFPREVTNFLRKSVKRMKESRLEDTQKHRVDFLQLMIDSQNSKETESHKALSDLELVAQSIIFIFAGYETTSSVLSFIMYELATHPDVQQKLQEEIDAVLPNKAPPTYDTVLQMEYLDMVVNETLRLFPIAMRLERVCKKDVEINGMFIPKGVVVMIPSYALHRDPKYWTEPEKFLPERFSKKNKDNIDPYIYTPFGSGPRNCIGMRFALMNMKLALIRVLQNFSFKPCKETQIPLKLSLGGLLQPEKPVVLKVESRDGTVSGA

For orientation: EC50 means the concentration giving half of the maximal effect. Low values mean an effect from little substance, high ones a need for much substance. What is called IC50 is the point on the concentration scale where inhibition reaches its midpoint. A low value points to greater potency in that assay. In turn, `O=C(N[C@@H](Cc1ccccc1)[C@H](O)CN(CCN1CCCC1)C(=O)c1ccc2nc(N3CCCC3)oc2c1)OCc1cncs1` came in with an EC50 in data set [1] of 58 µM. The same compound returned an IC50 against Cytochrome P450 3A4 of 0.13 µM.

Usually AUC(0-inf) stands for total exposure, with the tail of the curve extrapolated. A lower AUC(0-inf) goes with low exposure. As usually defined, the Cmax is the peak of the concentration-time curve. Broadly, the Tmax is the time at which the peak concentration occurs. One may read the Papp as a coefficient for how fast a substance crosses the barrier. Turning to `CCN(C)c1nc2ccc(C(=O)N(CC(C)C)C[C@@H](O)[C@H](Cc3ccccc3)NC(=O)OCc3cncs3)cc2o1`, the “fold change (FC)” value is given as 5 in the data set on Canis familiaris [2] and 2 with Canis familiaris [4]. Moreover, the area under the curve AUC(0-inf) in data set [3] was determined as 0.97 µg·h/mL; in [6] it was 2 µg·h/mL; in [11], 2.24 µg·h/mL. For the same compound, it took 71 µM to reach a half-maximal effect in data set [1] (EC50). Besides, the values for the Cmax in data set [5], in data set [9] and in data set [14] were 0.24 µg/mL, 0.61 µg/mL and 1.01 µg/mL, respectively. The Tmax in data set [7] was found to be 60 min; in [15], 30 min. In addition, the Papp at 1 h, 10 µM amounted to 110 nm/s in data set [8] and 100 nm/s in [12]. Also, the bioavailability in data set [10] was 44%; in data set [13], 81%.

On to `CC(C)CN(C[C@@H](O)[C@H](Cc1cccnc1)NC(=O)OCc1cncs1)C(=O)c1ccc2ncsc2c1`, for which the 50% effective concentration (EC50) in data set [1] is more than 100 µM. The compound further showed an IC50 against Cytochrome P450 3A4 of 0.09 µM.

As to `CC(C)CN(C[C@@H](O)[C@H](Cc1ccccc1)NC(=O)OCc1cncs1)C(=O)c1ccc2nc(-c3ccncc3)oc2c1`, the EC50 in data set [1] is more than 100 µM. The IC50 against Cytochrome P450 3A4 was found to be 0.024 µM.

As usually defined, the efflux ratio is a quotient of directional permeabilities that is used to spot active efflux. On to `CC(C)CN(C[C@@H](O)[C@H](Cc1ccccc1)NC(=O)OCc1cncs1)C(=O)c1ccc2ncsc2c1`, for which the “fold change (FC)” value in the data set on Canis familiaris [2] was determined as 4.8; in the data set with Canis familiaris [4] it was 2. For the same compound, the figures for the AUC(0-inf) in data set [3], in data set [6] and in data set [11] were 7.8 µg·h/mL, 7.07 µg·h/mL and 2.24 µg·h/mL, respectively. This compound also showed an EC50 in data set [1] of 95 µM. On Cytochrome P450 3A4, this compound came in with an IC50 of 0.023 µM. Moreover, the values for the Cmax in [5], in data set [9] and in [14] were 2.8 µg/mL, 2.1 µg/mL and 5.2 µg/mL, respectively. Besides, the results for the Tmax in [7] and in data set [15] were 30 min and 60 min, respectively. Also, the efflux ratio at 1 h, 10 µM in data set [16] came out at 3.6; in data set [17], 2. In addition, the figures for the Papp at 1 h, 10 µM in data set [8] and in [12] were 98 nm/s and 110 nm/s, respectively. The values for the bioavailability in [10] and in data set [13] were 107% and 97%, respectively.

Turning to `CC(C)CN(C[C@@H](O)[C@H](Cc1ccccc1)NC(=O)OCc1cncs1)C(=O)c1ccc2nc(N)sc2c1`, the “fold change (FC)” value is 4.7 in the data set on Canis familiaris [2] and 1.8 in the data set with Canis familiaris [4]. In addition, in the data set filed under Homo sapiens, the inhibition entry is “Active”. In [18], the metabolised at 2 h, 2 µM came to 12%. Moreover, the values for the AUC(0-inf) in data set [3], in data set [6] and in data set [11] were 0.01 µg·h/mL, 6.48 µg·h/mL and 0.2 µg·h/mL, respectively. The same compound registered an EC50 in data set [1] of 76 µM. On Cytochrome P450 3A4, this compound showed an IC50 of 0.019 µM. Moreover, the figures for the Cmax in data set [5], in data set [9] and in data set [14] were 0.01 µg/mL, 2.3 µg/mL and 0.14 µg/mL, respectively. Moreover, the results for the Tmax in [7] and in data set [15] were 30 min and 60 min, respectively. Also, the efflux ratio at 1 h, 10 µM in data set [16] was found to be 22; in data set [17], 26. Moreover, the Papp at 1 h, 10 µM in data set [8] was found to be 12 nm/s; in data set [12], 5.2 nm/s. The bioavailability in [10] came out at 0.82%; in data set [13] it was 1.37%.

The compound `CCN(C)c1nc2ccc(C(=O)N(CC3CCCCC3)C[C@@H](O)[C@H](Cc3ccccc3)NC(=O)OCc3cncs3)cc2o1` yielded an EC50 in [1] of 21 µM. Further, it took 0.026 µM to reach half-maximal inhibition against Cytochrome P450 3A4 (IC50).
